Results on 36 compounds are retold here after ChEMBL document CHEMBL1155841, “Methyl (11aS)-1,2,3,5,11,11a-hexahydro-3,3-dimethyl-1-oxo-6H-imidazo-[3',4':1,2]pyridin[3,4-b]indol-2-substituted acetates: synthesis and three-dimensional quantitative structure-activity relationship investigation as a class of novel vasodilators” (2008).

Common to all, as to format: functional
Experiment [1] is filed under the species Rattus norvegicus. The experiment in a line: Vasorelaxation activity against noradrenaline-induced hypertonic contraction in Wistar rat aorta strips at 5 mM. Set-up: scale not given: the % may be the effect or the level left. The method in brief:
(§1)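 Aortic strips first contracted with 59 µM noradrenaline, then washed out and stabilized for 30 min. After fresh solution, 59 µM NE was re-added, and peak contraction was taken as 100%. Test agent, dissolved in ethanol, was then added, with ethanol alone as vehicle control. Percent relaxation of the NE contraction was recorded as activity, given as mean ± SD, n = 6.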

Experiment [2] is filed under the species Rattus norvegicus. The experiment is described as follows: Vasorelaxation activity against noradrenaline-induced hypertonic contraction in Wistar rat aorta strips at 50 uM. Further details: scale not given: the % may be the effect or the level left. The method in brief:
as §1

Experiment [3] is filed under the species Rattus norvegicus. The experiment in a line: Vasorelaxation activity against noradrenaline-induced hypertonic contraction in Wistar rat aorta strips. The method in brief: as §1

`COC(=O)CNC(=O)[C@@H]1Cc2c([nH]c3ccccc23)CN1C(=O)OC(C)(C)C` displayed an Activity in the experiment listed under Rattus norvegicus [1] of 13.5%. In turn, `COC(=O)[C@H](CO)NC(=O)[C@@H]1Cc2c([nH]c3ccccc23)CN1C(=O)OC(C)(C)C` came in with an Activity in the experiment listed under Rattus norvegicus [1] of 6.1%. In turn, `CCC(C)[C@H](NC(=O)[C@@H]1Cc2c([nH]c3ccccc23)CN1C(=O)OC(C)(C)C)C(=O)OC` (some centres undefined) came in with an Activity in the experiment listed under Rattus norvegicus [1] of 10.9%. Still for that read-out and setting: with `COC(=O)[C@H](CCC(N)=O)NC(=O)[C@@H]1Cc2c([nH]c3ccccc23)CN1C(=O)OC(C)(C)C` the figure was 0%. With `COC(=O)CN1C(=O)[C@@H]2Cc3c([nH]c4ccccc34)CN2C1(C)C`, the Activity in the experiment listed under Rattus norvegicus [2] is on record as 45.5%. Regarding `COC(=O)[C@H](C)N1C(=O)[C@@H]2Cc3c([nH]c4ccccc34)CN2C1(C)C`, the values for the Activity result in the experiment listed under Rattus norvegicus [3] and in the experiment filed under Rattus norvegicus [2] were “Dose-dependent effect” and 91.8%, respectively.

In the experiment filed under Rattus norvegicus [2], `COC(=O)C[C@@H](C(=O)OC)N1C(=O)[C@@H]2Cc3c([nH]c4ccccc34)CN2C1(C)C` displayed an Activity of 6.3%. `COC(=O)[C@H](CCSC)NC(=O)[C@@H]1Cc2c([nH]c3ccccc23)CN1C(=O)OC(C)(C)C` registered an Activity in the experiment filed under Rattus norvegicus [1] of 6%. Regarding `COC(=O)[C@H](Cc1ccc(O)cc1)NC(=O)[C@@H]1Cc2c([nH]c3ccccc23)CN1C(=O)OC(C)(C)C`, the Activity in the experiment listed under Rattus norvegicus [1] was found to be 7.4%. On the same count and under the same terms, for `COC(=O)CC[C@H](NC(=O)[C@@H]1Cc2c([nH]c3ccccc23)CN1C(=O)OC(C)(C)C)C(=O)OC` the value was 0%; for `COC(=O)[C@H](Cc1c[nH]c2ccccc12)NC(=O)[C@@H]1Cc2c([nH]c3ccccc23)CN1C(=O)OC(C)(C)C`, 15.2%.

In the case of `CC(=O)OCC[N+](C)(C)C` [ACETYLCHOLINE], in the experiment listed under Rattus norvegicus [2], the Activity stood at 42.3%. In the case of `COC(=O)C[C@H](NC(=O)[C@@H]1Cc2c([nH]c3ccccc23)CN1C(=O)OC(C)(C)C)C(=O)OC`, in the experiment filed under Rattus norvegicus [1], the Activity was determined as 0%. `COC(=O)[C@H](CC(C)C)N1C(=O)[C@@H]2Cc3c([nH]c4ccccc34)CN2C1(C)C` came in with an Activity in the experiment filed under Rattus norvegicus [2] of 15.7%.

Turning to `CCC(C)[C@@H](C(=O)OC)N1C(=O)[C@@H]2Cc3c([nH]c4ccccc34)CN2C1(C)C` (some centres undefined), the Activity entry in the experiment filed under Rattus norvegicus [3] is “Dose-dependent effect”; in the experiment listed under Rattus norvegicus [2] it was 34%. In the experiment listed under Rattus norvegicus [2], `COC(=O)[C@H](CO)N1C(=O)[C@@H]2Cc3c([nH]c4ccccc34)CN2C1(C)C` had an Activity of 16.9%.

On to `COC(=O)[C@H](CCCNC(=N)N)NC(=O)[C@@H]1Cc2c([nH]c3ccccc23)CN1C(=O)OC(C)(C)C`, for which the Activity in the experiment listed under Rattus norvegicus [1] came out at 11.3%. Regarding `COC(=O)[C@H](C)NC(=O)[C@@H]1Cc2c([nH]c3ccccc23)CN1C(=O)OC(C)(C)C`, in the experiment listed under Rattus norvegicus [1], the Activity came to 18.8%.

`COC(=O)[C@@H](NC(=O)[C@@H]1Cc2c([nH]c3ccccc23)CN1C(=O)OC(C)(C)C)C(C)C`: the Activity in the experiment filed under Rattus norvegicus [1] is reported as 8.9%. Turning to `COC(=O)[C@H](Cc1ccccc1)N1C(=O)[C@@H]2Cc3c([nH]c4ccccc34)CN2C1(C)C`, the Activity in the experiment filed under Rattus norvegicus [2] worked out at 0%.

The compound `COC(=O)[C@H](C(C)O)N1C(=O)[C@@H]2Cc3c([nH]c4ccccc34)CN2C1(C)C` (some centres undefined) gave an Activity in the experiment filed under Rattus norvegicus [2] of 0%. For `CN1CC(=O)N2[C@H](c3ccc4c(c3)OCO4)c3[nH]c4ccccc4c3C[C@@H]2C1=O` [TADALAFIL], the Activity in the experiment listed under Rattus norvegicus [1] turned out to be 89.9%. On the same count and under the same terms, for `COC(=O)[C@H](Cc1ccccc1)NC(=O)[C@@H]1Cc2c([nH]c3ccccc23)CN1C(=O)OC(C)(C)C` the value was 0%; for `COC(=O)[C@@H](NC(=O)[C@@H]1Cc2c([nH]c3ccccc23)CN1C(=O)OC(C)(C)C)C(C)O` (some centres undefined), 0%. `COC(=O)[C@H](CCC(N)=O)N1C(=O)[C@@H]2Cc3c([nH]c4ccccc34)CN2C1(C)C` came in with an Activity in the experiment filed under Rattus norvegicus [2] of 0%. As to `COC(=O)[C@H](Cc1c[nH]cn1)N1C(=O)[C@@H]2Cc3c([nH]c4ccccc34)CN2C1(C)C`, the Activity in the experiment filed under Rattus norvegicus [2] was determined as 0%.

Regarding `COC(=O)CC[C@@H](C(=O)OC)N1C(=O)[C@@H]2Cc3c([nH]c4ccccc34)CN2C1(C)C`, in the experiment listed under Rattus norvegicus [2], the Activity was determined as 9.9%. Still for that read-out and setting: for `COC(=O)[C@H](CC(N)=O)N1C(=O)[C@@H]2Cc3c([nH]c4ccccc34)CN2C1(C)C` the value was 0%. In turn, `COC(=O)[C@H](CCCNC(=N)N)N1C(=O)[C@@H]2Cc3c([nH]c4ccccc34)CN2C1(C)C` displayed an Activity in the experiment listed under Rattus norvegicus [2] of 36.7%. Regarding `COC(=O)[C@H](CC(C)C)NC(=O)[C@@H]1Cc2c([nH]c3ccccc23)CN1C(=O)OC(C)(C)C`, in the experiment filed under Rattus norvegicus [1], the Activity is recorded as 7.8%.

In the experiment listed under Rattus norvegicus [1], `COC(=O)[C@H](Cc1c[nH]cn1)NC(=O)[C@@H]1Cc2c([nH]c3ccccc23)CN1C(=O)OC(C)(C)C` came in with an Activity of 0%.

As to `COC(=O)[C@H](Cc1c[nH]c2ccccc12)N1C(=O)[C@@H]2Cc3c([nH]c4ccccc34)CN2C1(C)C`, the Activity result in the experiment filed under Rattus norvegicus [3] was “Dose-dependent effect”; in the experiment filed under Rattus norvegicus [2], 63.5%. As to `COC(=O)[C@H](CC(N)=O)NC(=O)[C@@H]1Cc2c([nH]c3ccccc23)CN1C(=O)OC(C)(C)C`, the Activity in the experiment filed under Rattus norvegicus [1] amounted to 0%. `COC(=O)[C@H](C(C)C)N1C(=O)[C@@H]2Cc3c([nH]c4ccccc34)CN2C1(C)C`: the Activity in the experiment listed under Rattus norvegicus [2] is on record as 24.2%.

With `COC(=O)[C@H](CCSC)N1C(=O)[C@@H]2Cc3c([nH]c4ccccc34)CN2C1(C)C`, the Activity in the experiment listed under Rattus norvegicus [2] is 15.1%.

In the experiment filed under Rattus norvegicus [2], `COC(=O)[C@H](Cc1ccc(O)cc1)N1C(=O)[C@@H]2Cc3c([nH]c4ccccc34)CN2C1(C)C` yielded an Activity of 16.3%.
